Each block holds one molecule with its values, some of them ahead of it. The source made the active and inactive calls. The rule behind the calls is not given here.
Columns and labels:
[1] = target: T1, Thymidine kinase, cytosolic (Cricetulus griseus) (UniProt P09768); assay: Inhibition of thymidine kinase in BHK21 (C13) cells using [14C]thymidine at 100 to 200 uM after 10 mins by liquid scintillation spectrometer analysis relative to control in presence of Mg2+; format: cell-based; conditions: Mesocricetus auratus
T1 sequence (whole entry): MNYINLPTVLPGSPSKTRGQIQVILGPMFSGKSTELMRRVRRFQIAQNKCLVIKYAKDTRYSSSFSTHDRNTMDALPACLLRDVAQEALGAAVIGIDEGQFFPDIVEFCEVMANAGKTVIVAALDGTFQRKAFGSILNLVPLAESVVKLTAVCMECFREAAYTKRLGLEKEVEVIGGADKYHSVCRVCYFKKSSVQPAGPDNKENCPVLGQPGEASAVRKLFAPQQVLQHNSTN

[2] = target: T1, Thymidine kinase, cytosolic (Cricetulus griseus); assay: Inhibition of thymidine kinase in BHK21 (C13) cells using [14C]thymidine at 200 uM after 10 mins by liquid scintillation spectrometer analysis relative to control in presence of Mg2+; format: cell-based; conditions: Mesocricetus auratus
[3] = target: T1, Thymidine kinase, cytosolic (Cricetulus griseus); assay: Activity at thymidine kinase in BHK21 (C13) cells at 400 uM after 30 mins relative to thymidine; format: cell-based; conditions: Mesocricetus auratus
How it was run: (§1)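 Radiolabeled thymidine or 2'-deoxyuridine derivatives tested as substrates: 40 μL BHK21(C13) 100000g supernatant, Tris-HCl 0.05 M pH 8.0, ATP 5 mM, MgCl2 2.5 mM, no thymidine, 30 min at 37 °C. Products separated by paper electrophoresis in 0.05 M triethylammonium bicarbonate pH 7.6; radioactivity counted in the TMP region.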

[4] = target: T1, Thymidine kinase, cytosolic (Cricetulus griseus); assay: Inhibition of thymidine kinase in BHK21 (C13) cells using thymidine as substrate assessed as formation of TMP at 0.1 mM; format: cell-based; conditions: Mesocricetus auratus
How it was run: (§2)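 BHK21(C13) 100000g supernatant in Tris-HCl 0.05 M pH 8.0, ATP 5 mM, MgCl2 2.5 mM, [14C]thymidine 3.6 μM, 10 min at 37 °C. Reaction stopped by boiling; [14C]TMP bound to DEAE-cellulose disks and counted by liquid scintillation, corrected for unincubated blanks.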

[5] = target: T1, Thymidine kinase, cytosolic (Cricetulus griseus); assay: Inhibition of thymidine kinase in BHK21 (C13) cells using thymidine as substrate assessed as formation of TMP at 0.2 mM; format: cell-based; conditions: Mesocricetus auratus; how it was run: as §2
[6] = target: T1, Thymidine kinase, cytosolic (Cricetulus griseus); assay: Inhibition of thymidine kinase in BHK21 (C13) cells using thymidine as substrate assessed as formation of TMP at […]; format: cell-based; conditions: Mesocricetus auratus
[7] = target: T1, Thymidine kinase, cytosolic (Cricetulus griseus); assay: Inhibition of thymidine kinase in BHK21 (C13) cells using thymidine as substrate assessed as formation of TMP at 1.4 mM; format: cell-based; conditions: Mesocricetus auratus; how it was run: as §2
[8] = target: T1, Thymidine kinase, cytosolic (Cricetulus griseus); assay: Inhibition of thymidine kinase in BHK21 (C13) cells using thymidine as substrate assessed as formation of TMP at 14.4 mM; format: cell-based; conditions: Mesocricetus auratus; how it was run: as §2
[9] = target: T1, Thymidine kinase, cytosolic (Cricetulus griseus); assay: Inhibition of thymidine kinase in BHK21 (C13) cells using thymidine as substrate assessed as formation of TMP at 7.2 mM; format: cell-based; conditions: Mesocricetus auratus; how it was run: as §2
[10] = target: T1, Thymidine kinase, cytosolic (Cricetulus griseus); assay: Inhibition of thymidine kinase in BHK21 (C13) cells using thymidine as substrate assessed as formation of TMP at 10 mM; format: cell-based; conditions: Mesocricetus auratus; how it was run: as §2
[11] = target: T1, Thymidine kinase, cytosolic (Cricetulus griseus); assay: Inhibition of thymidine kinase in BHK21 (C13) cells using thymidine as substrate assessed as formation of TMP at 5 mM; format: cell-based; conditions: Mesocricetus auratus; how it was run: as §2
[12] = target: T1, Thymidine kinase, cytosolic (Cricetulus griseus); assay: Inhibition of thymidine kinase in BHK21 (C13) cells using thymidine as substrate assessed as formation of TMP at 13.2 mM; format: cell-based; conditions: Mesocricetus auratus; how it was run: as §2
[13] = target: T1, Thymidine kinase, cytosolic (Cricetulus griseus); assay: Inhibition of thymidine kinase in BHK21 (C13) cells using thymidine as substrate assessed as formation of TMP at 6.6 mM; format: cell-based; conditions: Mesocricetus auratus; how it was run: as §2
[14] = target: T2, Thymidine kinase, cytosolic (Mus musculus, UniProt P04184); assay: Competitive inhibition of thymidine kinase in mouse Ehrlich's ascites cells
T2 sequence (P04184 whole entry): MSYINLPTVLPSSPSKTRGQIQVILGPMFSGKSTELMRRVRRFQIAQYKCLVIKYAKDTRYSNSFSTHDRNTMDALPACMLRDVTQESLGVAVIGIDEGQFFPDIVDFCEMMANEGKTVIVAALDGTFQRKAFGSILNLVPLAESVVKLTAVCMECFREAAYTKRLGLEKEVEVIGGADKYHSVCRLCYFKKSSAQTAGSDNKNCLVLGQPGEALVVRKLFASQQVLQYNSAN

[15] = target: T1, Thymidine kinase, cytosolic (Cricetulus griseus); assay: Inhibition of thymidine kinase in BHK21 (C13) cells using thymidine as substrate assessed as formation of TMP at 6 mM; format: cell-based; conditions: Mesocricetus auratus; how it was run: as §2
[16] = target: T1, Thymidine kinase, cytosolic (Cricetulus griseus); assay: Activity at thymidine kinase in BHK21 (C13) cells at 54 to 542 uM after 30 mins relative to thymidine; format: cell-based; conditions: Mesocricetus auratus; how it was run: as §1
[17] = target: T1, Thymidine kinase, cytosolic (Cricetulus griseus); assay: Inhibition of thymidine kinase in BHK21 (C13) cells using thymidine as substrate assessed as formation of TMP at 12 mM; format: cell-based; conditions: Mesocricetus auratus; how it was run: as §2
[18] = target: T1, Thymidine kinase, cytosolic (Cricetulus griseus); assay: Inhibition of thymidine kinase in BHK21 (C13) cells using thymidine as substrate assessed as formation of TMP at 6.8 mM; format: cell-based; conditions: Mesocricetus auratus; how it was run: as §2
[19] = target: T1, Thymidine kinase, cytosolic (Cricetulus griseus); assay: Inhibition of thymidine kinase in BHK21 (C13) cells using thymidine as substrate assessed as formation of TMP at 3.4 mM; format: cell-based; conditions: Mesocricetus auratus; how it was run: as §2
[20] = target: T1, Thymidine kinase, cytosolic (Cricetulus griseus); assay: Inhibition of thymidine kinase in BHK21 (C13) cells using thymidine as substrate assessed as formation of TMP at 2 mM; format: cell-based; conditions: Mesocricetus auratus; how it was run: as §2
[21] = target: T1, Thymidine kinase, cytosolic (Cricetulus griseus); assay: Inhibition of thymidine kinase in BHK21 (C13) cells using thymidine as substrate assessed as formation of TMP at 4 mM; format: cell-based; conditions: Mesocricetus auratus; how it was run: as §2
[22] = target: T1, Thymidine kinase, cytosolic (Cricetulus griseus); assay: Effect on thymidine kinase in BHK21 (C13) cells using [14C]thymidine at 5 mM after 10 mins by liquid scintillation spectrometer analysis relative to control in presence of Mg2+; format: cell-based; conditions: Mesocricetus auratus
How it was run: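 BHK21(C13) high-speed supernatant, 10 min at 37 °C, [14C]TMP on DEAE-cellulose disks, scintillation counting. Phosphate donors (nucleoside triphosphates 5 mM, giving 2.5 mM Mg2+ triphosphates) tested with 14.4 μM [14C]thymidine. Inhibitor assays used 0.19 mM [14C]thymidine: 5-iodo nucleosides at 0.19 mM with saturating Mg2+-ATP, or dCTP 5 mM with ATP 5 mM and MgCl2 7.5 mM.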

[23] = target: T3, Thymidine kinase, cytosolic (Homo sapiens) (UniProt P04183); assay: Effect on human cytoplasmic thymidine kinase using [14C]thymidine at 2 mM after 10 mins by liquid scintillation spectrometer analysis relative to control in presence of Mg2+
T3 sequence (whole entry): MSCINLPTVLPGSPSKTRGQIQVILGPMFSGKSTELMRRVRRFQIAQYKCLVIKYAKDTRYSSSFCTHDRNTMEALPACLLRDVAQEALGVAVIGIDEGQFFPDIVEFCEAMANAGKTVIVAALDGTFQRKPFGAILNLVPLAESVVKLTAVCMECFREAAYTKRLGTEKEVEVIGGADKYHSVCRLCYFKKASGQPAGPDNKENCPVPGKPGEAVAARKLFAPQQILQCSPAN

[24] = target: T4, Thymidine kinase 2, mitochondrial (Homo sapiens) (UniProt O00142); assay: Effect on human mitochondrial thymidine kinase using [14C]thymidine at 2 mM after 10 mins by liquid scintillation spectrometer analysis relative to control in presence of Mg2+
T4 sequence (whole entry): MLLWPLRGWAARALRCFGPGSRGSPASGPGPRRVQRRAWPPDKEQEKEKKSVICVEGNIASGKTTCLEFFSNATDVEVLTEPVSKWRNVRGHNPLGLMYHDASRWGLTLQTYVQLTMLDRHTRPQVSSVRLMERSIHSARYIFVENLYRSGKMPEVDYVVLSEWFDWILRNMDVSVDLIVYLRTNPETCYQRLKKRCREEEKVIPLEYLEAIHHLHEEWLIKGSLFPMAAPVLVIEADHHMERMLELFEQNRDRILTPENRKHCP

inhibition [1]: Active
SMILES: CCC(=O)NCC(OP(=O)(O)OP(=O)(O)OP(=O)(O)O)[C@H]1O[C@@H](n2cc(C)c(=O)[nH]c2=O)C[C@@H]1O (single isomer, unassigned)

inhibition [2]: Active
SMILES: CCNc1cn([C@H]2C[C@H](O)[C@@H](COP(=O)(O)OP(=O)(O)OP(=O)(O)O)O2)c(=O)[nH]c1=O

Activity [3]: inactive
SMILES: CC(=O)NCC(O)[C@H]1O[C@@H](n2cc(C)c(=O)[nH]c2=O)C[C@@H]1O (stereo in doubt; [14C]4b)

inhibition [4]: 13% | inhibition [5]: 26%
SMILES: CCn1c(=O)c(C)cn([C@H]2C[C@H](O)[C@@H](CO)O2)c1=O

Activity [3]: inactive
SMILES: CC(=O)NCC(O)[C@H]1O[C@@H](n2cc(C)c(=O)[nH]c2=O)C[C@@H]1O (stereo in doubt; [14C]4a)

inhibition [6]: 30% | inhibition [7]: 13%
SMILES: CC[S+]([O-])C[C@H]1O[C@@H](n2cc(C)c(=O)[nH]c2=O)C[C@@H]1O (stereo partly specified)

inhibition [8]: 45% | inhibition [9]: 24%
SMILES: CCn1c(=O)ccn([C@H]2C[C@H](O)[C@@H](CO)O2)c1=O

inhibition [1]: Active
SMILES: CCC(=O)NCC(OP(=O)(O)OP(=O)(O)OP(=O)(O)O)[C@H]1O[C@@H](n2cc(C)c(=O)[nH]c2=O)C[C@@H]1O (single isomer, unassigned; more polar)

inhibition [10]: 38% | inhibition [11]: 24%
SMILES: CCNc1ccn([C@H]2C[C@H](O)[C@@H](CO)O2)c(=O)n1

inhibition [12]: 77% | inhibition [13]: 38%
SMILES: CCCC(=O)NC[C@H]1O[C@@H](n2cc(C)c(=O)[nH]c2=O)C[C@@H]1O

Ki [14]: 24 µM
SMILES: CCOC1N([C@H]2C[C@H](O)[C@@H](CO)O2)C(=O)NC(=O)C1(C)Br (single isomer, unassigned)

inhibition [15]: 0% | Activity [16]: < 0.25% | inhibition [17]: 0%
SMILES: CC(=O)NCc1cn([C@H]2C[C@H](O)[C@@H](CO)O2)c(=O)[nH]c1=O

inhibition [18]: 25% | inhibition [19]: 13%
SMILES: CCNc1cn([C@H]2C[C@H](O)[C@@H](CO)O2)c(=O)[nH]c1=O

inhibition [20]: 22% | inhibition [21]: 36%
SMILES: O=C(CI)NCCC(=O)Nc1cn([C@H]2C[C@H](O)[C@@H](CO)O2)c(=O)[nH]c1=O

Activity [22]: 6% | Activity [23]: 36% | Activity [24]: 46%
SMILES: Nc1nc(=O)c2ncn([C@@H]3O[C@H](COP(=O)(O)OP(=O)(O)OP(=O)(O)O)[C@@H](O)[C@@H]3O)c2[nH]1
